{
  "source": "PubChem BioAssay AID1027",
  "about": "(Sanford-Burnham Center for Chemical Genomics, 2008)",
  "note": "The campaign covered roughly 200,000 compounds. Fewer than 10 were called active.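 Rule for the calls: active = luciferase activation factor, scaled between plate controls, of at least 2 with compound at 10 µM; inactive = the rest.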 The list is a sample of the results.",
  "data": [
    {"target": "Luciferin 4-monooxygenase (Photinus pyralis) (UniProt P08659)", "sequence (P08659 whole entry, looked up)": "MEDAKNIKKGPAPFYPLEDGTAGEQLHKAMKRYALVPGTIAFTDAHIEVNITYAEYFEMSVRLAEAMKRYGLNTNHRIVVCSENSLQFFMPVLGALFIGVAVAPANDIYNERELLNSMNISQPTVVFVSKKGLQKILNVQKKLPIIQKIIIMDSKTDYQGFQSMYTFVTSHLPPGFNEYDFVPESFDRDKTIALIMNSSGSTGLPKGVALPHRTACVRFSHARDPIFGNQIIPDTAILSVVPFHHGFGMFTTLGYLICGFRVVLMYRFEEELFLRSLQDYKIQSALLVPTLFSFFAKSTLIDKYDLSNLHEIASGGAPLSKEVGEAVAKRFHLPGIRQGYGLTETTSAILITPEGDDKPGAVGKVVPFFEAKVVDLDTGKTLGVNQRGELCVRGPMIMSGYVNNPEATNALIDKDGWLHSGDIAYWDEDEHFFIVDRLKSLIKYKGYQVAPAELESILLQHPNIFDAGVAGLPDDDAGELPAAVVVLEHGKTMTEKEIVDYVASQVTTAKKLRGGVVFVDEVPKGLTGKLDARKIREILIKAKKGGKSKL", "assay": "FLuc activators, initial screening, artefact control for FLuc-dependent activation tests, biochemical, ATPlite luminescence (AID 1027)", "settings": "ATPlite luciferase biochemical, 10 min, at 10 µM, active compounds read high, 0 = ATP-free wells, 1 = DMSO control", "how_it_was_run": "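assay system = Luciferase/luciferin detection reagent, cell-free biochemical luciferase assay | also added = ATP substrate | times = 10 min post-reagent at room temperature | measured by = luminescence from luciferase reaction | measure = luciferase activation, seen as luminescence increase over controls | benchmarks = low control with PBS replacing ATP, high control enzyme plus ATP without compound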", "values": [
      {"smiles": "O=C(O)CC(Cc1ccccc1)C(=O)Nc1ccc([N+](=O)[O-])cc1", "note": "(configuration not stated)", "activation factor": "1.1 (inactive)"},
      {"smiles": "CCC1CCCCN1C(=S)Nc1ccc(C(C)=O)cc1", "note": "(configuration not stated)", "activation factor": "1 (inactive)"},
      {"smiles": "Cc1ccc(C)c(NC2=NCC(=O)N2c2ccc3c(c2)OCCO3)c1", "activation factor": "1.1 (inactive)"},
      {"smiles": "COc1ccc(C(=O)Nc2ccc3nc(N4CCCCC4)cc(C)c3c2)cc1OC", "activation factor": "1.1 (inactive)"},
      {"smiles": "NC(=O)c1ccccc1N(Cc1ccccc1)S(=O)(=O)c1ccccc1", "activation factor": "1 (inactive)"},
      {"smiles": "Cc1cccc(N2CCC(NCc3c(C(=O)N4CCCCC4)nc4c(C)cccn34)CC2)c1", "activation factor": "1 (inactive)"},
      {"smiles": "COc1ccc(CCC(=O)OCC(=O)Nc2ccc(C)c(S(=O)(=O)N(C)C)c2)cc1", "activation factor": "1 (inactive)"},
      {"smiles": "Cc1cccc(N2C(=O)SC(SC(=Nc3ccccc3)Nc3ccccc3)C2=O)c1", "note": "(configuration not stated)", "activation factor": "1 (inactive)"},
      {"smiles": "Cc1ccc(C(=O)N/C(=C\\c2cccs2)C(=O)NCCc2ccccn2)cc1C", "activation factor": "1 (inactive)"},
      {"smiles": "COc1cccc(CC2(CO)CCCN(CC3=Cc4cc(OC)ccc4OC3)C2)c1", "note": "(configuration not stated)", "activation factor": "1.1 (inactive)"},
      {"smiles": "Cc1ccc2[nH]c(C)c(CCNC(=O)NC3CCCCC3)c2c1", "activation factor": "1 (inactive)"},
      {"smiles": "S=C(Nc1cccc(Br)c1)N1CCn2cccc2C1c1cccnc1", "note": "(configuration not stated)", "activation factor": "1.1 (inactive)"},
      {"smiles": "NS(=O)(=O)c1ccc(N2C(=O)C3C4CC(C(Br)C4Br)C3C2=O)cc1", "note": "(configuration not stated)", "activation factor": "1 (inactive)"},
      {"smiles": "CCc1ccc(C2N3CC4([N+](=O)[O-])CN2CC([N+](=O)[O-])(C3)C4(C)C)cc1", "note": "(configuration not stated)", "activation factor": "1.1 (inactive)"},
      {"smiles": "Cc1nnc(SC(C)C(=O)Nc2ccc(S(=O)(=O)NC3CCCCC3)cc2)s1", "note": "(configuration not stated)", "activation factor": "1.1 (inactive)"},
      {"smiles": "Cc1ccc(C(=O)NC(=S)NCCN2CCOCC2)cc1", "activation factor": "1.1 (inactive)"},
      {"smiles": "CC(CO)N1CCS(=O)(=O)CC1", "note": "(configuration not stated)", "activation factor": "1.1 (inactive)"},
      {"smiles": "CC1CCCN(CCOCCOc2ccccc2-c2ccccc2)C1", "note": "(configuration not stated)", "activation factor": "1 (inactive)"},
      {"smiles": "Cc1noc(C)c1CCC(=O)O", "activation factor": "1 (inactive)"},
      {"smiles": "CCC1CCCCN1C(=O)CSc1nc2c(c(=O)n(C)c(=O)n2C)n1C", "note": "(configuration not stated)", "activation factor": "1 (inactive)"},
      {"smiles": "C=C(C)c1cccc(C(C)(C)NC(=O)NC2CCCC2)c1", "activation factor": "1 (inactive)"},
      {"smiles": "COc1ccc(CCCc2nnc(SCc3nc4ccccc4c(=O)[nH]3)n2C)cc1", "activation factor": "1.1 (inactive)"},
      {"smiles": "CCOC(=O)N1CCN(CCC(=O)Nc2cc(OC)ccc2OC)CC1", "activation factor": "1 (inactive)"},
      {"smiles": "Cc1ccc2nc(-c3ccc(NC(=O)CN(C)S(=O)(=O)c4ccccc4)cc3)sc2c1", "activation factor": "0.7 (inactive)"},
      {"smiles": "CC(C)(C)c1ccc(/C=C/C(=O)NC2CCS(=O)(=O)C2)cc1", "note": "(configuration not stated)", "activation factor": "0.9 (inactive)"},
      {"smiles": "O=C(COC(=O)c1ccccc1)Nc1cccc(S(=O)(=O)N2CCOCC2)c1", "activation factor": "1.1 (inactive)"},
      {"smiles": "NS(=O)(=O)c1ccc(CNC(=O)c2ccc(Cl)cc2[N+](=O)[O-])cc1", "activation factor": "1 (inactive)"}
    ]}
  ]
}
